Measurements: publication PMC7931380 (ACS Omega, 2021)
Like-named read-outs stand apart in the source and are kept apart here.

Key:
[1] = Particle size and ζ-potential by dynamic light scattering; assay type: physicochemical; conditions: 25 °C
How it was run: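 Test-compound-loaded fiber-reinforced phospholipid vesicles were diluted 10-fold in distilled water to avoid scattering artefacts. Size and ζ-potential were then measured by dynamic light scattering on a Zetasizer Nano ZS at 25 °C, with intensity read at a scattering angle of 90.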

[2] = assay type: in vivo, human
How it was run: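 Eight healthy men (21–65 y) taking no medicines or vitamins, randomized 1:1, double-blind crossover. After a ≥10 h fast, seated subjects swallowed 500 mg test formulation or 500 mg control (150 mg AA + 350 mg starch) with 240 mL water. Heparinized blood sampled 0.25–24 h post dose, spun 3500 rpm, 4 °C, 10 min; plasma at −20 °C, AA by HPLC; mean ± SD.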

[3] = male, human, plasma, po, 150 mg
[4] = plasma vitamin C, single oral dose 500 mg (150 mg AA), fasting, mean ± SD

- ζ-potential [1]: −20 to 10 mV
- Cmax [2, 3]: 12300 ± 3800 ng/mL
- half-life [2, 3]: 3.14 ± 2.01 h
- k el [2, 3]: 8.61e-05 s⁻¹
- AUC0–t [2, 4]: 9.38 ± 4.91 mg·h/dL
- AUC0–∞ [2, 4]: 9.66 ± 5.02 mg·h/dL
- Tmax [2, 4]: 3.56 ± 0.62 h
- AUC ([2]; single oral dose): 9.66 mg/dL
- AUC0–t ([2]; single oral dose): 9.38 mg/dL
Compound: O=C1O[C@H]([C@@H](O)CO)C(O)=C1O [AA, L-ascorbic acid]
